Activity calls are given as the source filed them. The rule behind the calls is not given here.
Legend:
MCF7 [1] = assay: Induction of apoptosis in human MCF7 cells assessed as early apoptotic cells at 10 uM after 48 hrs by annexin V-FITC/PI dual staining based flow cytometry (reference value: 11%); format: functional
NCI/ADR-RES [2] = assay: Induction of apoptosis in human MCF7/ADR cells assessed as early apoptotic cells at 3 uM after 48 hrs by annexin V-FITC/PI dual staining based flow cytometry (reference value: 2.72%); format: functional
NCI/ADR-RES [3] = assay: Induction of apoptosis in human MCF7/ADR cells assessed as necrotic cells at 3 uM after 48 hrs by annexin V-FITC/PI dual staining based flow cytometry (reference value: 2.43%); format: functional
NCI/ADR-RES [4] = assay: Antiproliferative activity against human MCF7/ADR cells after 48 to 72 hrs by MTT assay; format: functional, cell-based
In short: (§1)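 Cells in log phase seeded and allowed to adhere, then exposed to graded compound concentrations for 48 h or 72 h; MTT added for a further 2-3 h, formazan dissolved in DMSO. IC50 taken from dose-response curves; mean ± SD of at least three independent experiments.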

A549/TR = assay: Antiproliferative activity against human A549/TR cells after 48 to 72 hrs by MTT assay; format: functional, cell-based; in short: as §1
A549 = assay: Antiproliferative activity against human A549 cells after 48 to 72 hrs by MTT assay; format: functional, cell-based; in short: as §1
MCF7 [5] = assay: Cell cycle arrest in human MCF7 cells assessed as accumulation at G2/M phase at 100 uM after 18 hrs by propidium iodide staining based flow cytometry (reference value: 9.98%); format: functional
MCF7 [6] = assay: Induction of apoptosis in human MCF7 cells assessed as necrotic cells at 10 uM after 48 hrs by annexin V-FITC/PI dual staining based flow cytometry (reference value: 0.16%); format: functional
[7] = Selectivity ratio of IC50 for HUVEC to IC50 for human A549/TR cells; format: toxicity; settings: HUVEC versus A549/TR cells
MCF7 [8] = assay: Cell cycle arrest in human MCF7 cells assessed as accumulation at G2/M phase at 30 uM after 18 hrs by propidium iodide staining based flow cytometry (reference value: 9.98%); format: functional
NCI/ADR-RES [9] = assay: Induction of apoptosis in human MCF7/ADR cells assessed as necrotic cells at 100 uM after 48 hrs by annexin V-FITC/PI dual staining based flow cytometry (reference value: 2.43%); format: functional
MCF7 [10] = assay: Cell cycle arrest in human MCF7 cells assessed as accumulation at S phase at 30 uM after 18 hrs by propidium iodide staining based flow cytometry (reference value: 44.80%); format: functional
NCI/ADR-RES [11] = assay: Induction of apoptosis in human MCF7/ADR cells assessed as early apoptotic cells at 10 uM after 48 hrs by annexin V-FITC/PI dual staining based flow cytometry (reference value: 2.72%); format: functional
NCI/ADR-RES [12] = assay: Induction of apoptosis in human MCF7/ADR cells assessed as late apoptotic cells at 3 uM after 48 hrs by annexin V-FITC/PI dual staining based flow cytometry (reference value: 5.02%); format: functional
NCI/ADR-RES [13] = assay: Induction of apoptosis in human MCF7/ADR cells assessed as early apoptotic cells at 100 uM after 48 hrs by annexin V-FITC/PI dual staining based flow cytometry (reference value: 2.72%); format: functional
NCI/ADR-RES [14] = assay: Induction of apoptosis in human MCF7/ADR cells assessed as viable cells at 100 uM after 48 hrs by annexin V-FITC/PI dual staining based flow cytometry (reference value: 89.8%); format: functional; settings: read-out: Activity
MCF7 [15] = assay: Induction of apoptosis in human MCF7 cells assessed as late apoptotic cells at 10 uM after 48 hrs by annexin V-FITC/PI dual staining based flow cytometry (reference value: 11.1%); format: functional
Raji = assay: Antiproliferative activity against human Raji cells after 48 to 72 hrs by MTT assay; format: functional, cell-based; in short: as §1
MCF7 [16] = assay: Antiproliferative activity against human MCF7 cells at 1 uM after 48 to 72 hrs by MTT assay relative to control; format: functional
In short: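 Single-concentration screen in the MTT proliferation assay: log-phase cells seeded and allowed to adhere, exposed to compound at 1 µM for 48 h or 72 h, MTT added for 2-3 h, formazan dissolved in DMSO; percent inhibition versus control.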

HUVEC = assay: Antiproliferative activity against HUVEC after 48 to 72 hrs by MTT assay; format: cell-based; settings: Homo sapiens; in short: as §1
A2780/Taxol = assay: Antiproliferative activity against human A2780T cells after 48 to 72 hrs by MTT assay; format: functional, cell-based; in short: as §1
NCI-H460 = assay: Antitumor activity against human H460 cells xenografted in athymic nude Balb/C mouse assessed as tumor growth inhibition at 100 mg/kg, po administered 3 times per week measured on day 18 relative to control; format: functional; settings: 432 h, read-out: TGI
In short: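 Nude mice (5-6 weeks old, female) implanted sc in right flank with 5 × 10^6 H460 cells in HBSS; at 100 mm3 tumours, randomised 6 per group to vehicle, oral 100 mg/kg three times weekly, or ip 30 mg/kg once weekly. Tumour volume by caliper every 2 days as (π/6) × length × width²; body weight recorded; inhibition from tumour weights versus control.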

MCF7 [17] = assay: Cell cycle arrest in human MCF7 cells assessed as accumulation at G0/G1 phase at 30 uM after 18 hrs by propidium iodide staining based flow cytometry (reference value: 45.22%); format: functional
[18] = Resistance index, ratio of IC50 for human A549/TR cells to IC50 for human A549 cells; format: functional
MCF7 [19] = assay: Induction of apoptosis in human MCF7 cells assessed as early apoptotic cells at 30 uM after 48 hrs by annexin V-FITC/PI dual staining based flow cytometry (reference value: 11%); format: functional
Mus musculus = assay: Toxicity in athymic nude Balb/C mouse xenografted with human H460 cells assessed as effect on feeding behaviour at 100 mg/kg, po administered 3 times per week measured every 2 days; format: organism-based; settings: in vivo, 48 h
In short: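 Nude mice, 5-to-6-week-old females, given 5 × 10^6 H460 cells sc in right flank in HBSS; at 100 mm3 tumour volume randomized, 6 per group. Vehicle; oral 100 mg/kg three times weekly; or ip 30 mg/kg once weekly. Toxicity signs and mortality observed daily; body weight measured every 2 days.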

[20] = Resistance index, ratio of IC50 for human A2780T cells to IC50 for human A2780S cells; format: functional
MCF7 [21] = assay: Cell cycle arrest in human MCF7 cells assessed as accumulation at S phase at 10 uM after 18 hrs by propidium iodide staining based flow cytometry (reference value: 44.80%); format: functional
MCF7 [22] = assay: Cell cycle arrest in human MCF7 cells assessed as accumulation at G0/G1 phase at 100 uM after 18 hrs by propidium iodide staining based flow cytometry (reference value: 45.22%); format: functional
NCI/ADR-RES [23] = assay: Induction of apoptosis in human MCF7/ADR cells assessed as necrotic cells at 30 uM after 48 hrs by annexin V-FITC/PI dual staining based flow cytometry (reference value: 2.43%); format: functional
MCF7 [24] = assay: Induction of apoptosis in human MCF7 cells assessed as late apoptotic cells after 48 hrs by annexin V-FITC/PI dual staining based flow cytometry; format: functional, cell-based
MCF7 [25] = assay: Cell cycle arrest in human MCF7 cells assessed as accumulation at sub-G1 phase after 18 hrs by propidium iodide staining based flow cytometry; format: functional
[26] = Selectivity ratio of IC50 for HUVEC to IC50 for human A2780S cells; format: toxicity; settings: HUVEC versus A2780S cells

In the case of `N#Cc1ccc(COc2cccc(/C=N/NC(=O)c3cc4c(cn3)[nH]c3ccccc34)c2)cc1`, the Activity (MCF7 [1]) is reported as 13.1%, the Activity (NCI/ADR-RES [2]) is reported as 2.44% and the Activity (NCI/ADR-RES [3]) is reported as 6.04%. It also gave an IC50 (NCI/ADR-RES [4]) of 982 nM, an IC50 (A549/TR) of 3130 nM and an IC50 (A549) of 1370 nM. The Activity (MCF7 [5]) was 4.29%, the Activity (MCF7 [6]) was 0.3% and the selectivity ratio [7] was 28.3. It also gave an Activity (MCF7 [8]) of 6.06%, an Activity (NCI/ADR-RES [9]) of 9.14% and an Activity (MCF7 [10]) of 55.32%. The Activity (NCI/ADR-RES [11]) was 4.38%, the Activity (NCI/ADR-RES [12]) was 7.2% and the Activity (NCI/ADR-RES [13]) was 7.11%. The viability at 100 µM (NCI/ADR-RES [14]) was 53.5%, the Activity (MCF7 [15]) was 20.1% and the IC50 (Raji) was 1060 to 1200 nM. The inhibition at 1 µM (MCF7 [16]) was 59.6%, the IC50 (HUVEC) was 88600 nM and the IC50 (A2780/Taxol) was 3990 nM. The inhibition in vivo at 100 mg/kg (NCI-H460) was 17.2%, the Activity (MCF7 [17]) was 38.62% and the “Ratio IC50” value [18] was 2.28. The Activity (MCF7 [19]) was 19.4%, the Activity (Mus musculus) was “Non-Toxic” and the “Ratio IC50” value [20] was 1.32. For the same molecule, the Activity (MCF7 [21]) was 56.38%, the Activity (MCF7 [22]) was 41.83% and the Activity (NCI/ADR-RES [23]) was 8.52%. The Activity (MCF7 [24]) was “Dose-dependent effect”, the Activity (MCF7 [25]) was “Active” and the selectivity ratio [26] was 29.3.

— ChEMBL document CHEMBL4152257, “Discovery of novel β-carboline/acylhydrazone hybrids as potent antitumor agents and overcome drug resistance” (Eur J Med Chem, 2018)
